Compound activity: PubChem, Sanford-Burnham Center for Chemical Genomics
Compounds with a hit are over-represented: about 1.7% of the library has one in this group of screens.
DNMT1 inh: blocks human DNA methyltransferase DNMT1 | P26358 | DNMT1 molecular beacon, Hinp1I cleavage, fluorescence | inhibition (reported as % activation of signal), % at 10 µM | 360,000 compounds, 0.83% hits | AID 588458; in the data active = inhibition above about 50%
STEP inh: blocks human striatal-enriched tyrosine phosphatase; P54829; recombinant STEP, OMFP fluorogenic substrate, fluorescence; inhibition, % at 20 µM; 360,000 compounds, 0.25% hits; AID 588621;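 active = inhibition at 20 µM, scaled per plate between control wells, above about 37%, limit read from the data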;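 also: 0% = DMSO with enzyme and substrate and 100% = substrate only without enzyme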
Target sequence (P54829 whole entry, looked up): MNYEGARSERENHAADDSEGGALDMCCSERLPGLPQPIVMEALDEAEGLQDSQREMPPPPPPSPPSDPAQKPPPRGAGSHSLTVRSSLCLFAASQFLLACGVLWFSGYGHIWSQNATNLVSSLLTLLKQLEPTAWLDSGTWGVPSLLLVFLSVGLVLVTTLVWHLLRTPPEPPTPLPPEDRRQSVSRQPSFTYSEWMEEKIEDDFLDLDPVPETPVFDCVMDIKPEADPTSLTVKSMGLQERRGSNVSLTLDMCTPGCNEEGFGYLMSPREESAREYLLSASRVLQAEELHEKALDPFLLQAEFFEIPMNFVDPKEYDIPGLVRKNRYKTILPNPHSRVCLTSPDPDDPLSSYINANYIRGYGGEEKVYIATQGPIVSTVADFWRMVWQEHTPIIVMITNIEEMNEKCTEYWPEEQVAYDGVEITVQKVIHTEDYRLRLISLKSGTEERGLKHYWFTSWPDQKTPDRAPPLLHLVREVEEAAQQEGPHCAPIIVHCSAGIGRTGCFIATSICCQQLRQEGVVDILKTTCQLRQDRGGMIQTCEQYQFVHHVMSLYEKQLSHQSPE
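medium = Bis-Tris buffer pH 6.0, 2.5 mM DTT, 0.005% Tween 20 | test system = STEP (striatal-enriched tyrosine phosphatase) enzyme, cell-free | measure = normalized % inhibition | compound dosing = 20 µM, 1% DMSO | also added = 25 µM OMFP | schedule = reaction 20 min, ambient temperature | measured by = fluorescence read at 480 nm ex / 540 nm em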
Scp-1 inhibitor: Scp-1 (human) phosphatase inhibition. Q9GZU7. Recombinant Scp1, phosphopeptide, malachite green phosphate absorbance. inhibition, % at 20 µM. 340,000 compounds, 0.88% hits;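 active = inhibition above about 50% at 20 µM, limit read from the data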;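 also: plate controls were DMSO wells with enzyme for no effect and wells lacking enzyme for full effect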
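Incubation: 45 min enzyme reaction at room temperature / System: truncated SCP-1 phosphatase (76-261aa) / Reagent: Phospho 17-mer peptide substrate / Buffer or medium: Acidic Tris acetate buffer with magnesium and detergent / Signal: absorbance at 630 nm / Doses: one concentration, 20 µM, with 1.0% DMSO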
LMPTP block: blocks human LMPTP phosphatase | P24666 | recombinant LMPTP-A, OMFP fluorogenic substrate, fluorescence intensity | inhibition, % at 20 µM | 360,000 compounds, 0.22% hits | AID 651560;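 active = compounds that cut the enzyme signal by at least half of the control window in the single-dose screen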;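 also: plate controls were DMSO wells with enzyme plus substrate for no effect and substrate without enzyme for full effect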
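Test system – LMPTP-A enzyme · Amount – LMPTP-A at 0.625 nM final in the reaction · Buffer or medium – Bis-Tris pH 6.0, DTT, detergent · Reagent – OMFP 400 µM · Doses – single 20 µM dose · Schedule – reaction 50 min, room temperature, dark · Detection – fluorescence intensity of OMFP turnover product · Evaluation – percent inhibition versus substrate-only and uninhibited controls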
SUMO1 PPI mod: modulators of human SUMO1-mediated protein-protein interactions. 360,000 compounds, 0.33% hits. inhibition, % at 20 µM. P63165. SUMO1 binding to a labelled peptide, TR-FRET, 1 h; in the data active = inhibition above about 37%
Target sequence (P63165 whole entry, looked up): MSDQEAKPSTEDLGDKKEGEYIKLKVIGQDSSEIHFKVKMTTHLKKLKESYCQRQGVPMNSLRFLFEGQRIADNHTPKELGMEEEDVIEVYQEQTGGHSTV
Scp-1 conf: Scp-1 (human) inhibition, single-dose confirmed; shares compounds with Scp-1 inhibitor; inhibition, % at 20 µM; 2,500 compounds, 61% hits; recombinant SCP-1 catalytic domain, phosphate release, malachite green absorbance;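 also: plate controls were DMSO with enzyme for no effect and buffer wells lacking enzyme for full effect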
Scp-1 MG ctr: counter-screen for Scp-1 inhibitors: colorimetric interference. shares compounds with Scp-1 inhibitor. Colorimetric interference counterscreen, malachite green absorbance 630 nm. apparent inhibition (interference), % at 20 µM. 2,500 tested, under 10 active. AID 540313;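 also: compounds added after enzyme reaction finished so only phosphate colour detection is probed; plate controls were DMSO wells with completed Scp-1 reaction for no effect and substrate wells lacking enzyme for full effect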
Scp-1 Tm shift: binds human Scp-1, shifting its melting temperature; 1,500 compounds, 25% hits; AID 540329; thermal shift relative to vanadate control, % at 40 µM; shares compounds with Scp-1 inhibitor; Recombinant SCP1, Sypro Orange thermal shift Tm;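 active = substances whose mean melting-temperature shift, as a percentage of the reference inhibitor's shift, reaches about 5.3%, limit read from the data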;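 also: 0% = Tm of DMSO wells and 100% = Tm with sodium orthovanadate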
DNMT1 interf DR: counter-screen for DNMT1 inhibitors: spectral interference, dose response. shares compounds with DNMT1 inh. molecular beacon fluorescence. IC50, µM. 200 tested, under 10 active. AID 602382; call rule not given here
DNMT1 inh conf: DNMT1 inhibition confirmation, single concentration; shares compounds with DNMT1 inh; DNMT1 molecular beacon HinP1I cleavage, fluorescence; inhibition, % at 10 µM; 2,300 compounds, 8% hits;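 active = average inhibition of at least 30% in the single-concentration confirmation test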
Beacon interf: shows spectral interference in the DNMT1 beacon assay; shares compounds with DNMT1 inh; DNMT1 molecular beacon spectral interference counterscreen, fluorescence 485/520; activation (fluorescence interference), % at 10 µM; 2,300 compounds, 1% hits; AID 602387;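 active = activation of at least 30% at 10 µM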;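 also: DNMT1 catalytic domain with a HinP1I cleavage step and a FAM/dabcyl DNA beacon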
STEP conf: confirmation of human STEP phosphatase inhibitors | recombinant STEP, OMFP fluorogenic substrate, fluorescence | inhibition, % at 20 µM | AID 623866 | 520 compounds, 32% hits | shares compounds with STEP inh; call rule not given here;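 also: 0% = enzyme with substrate plus DMSO and 100% = substrate without enzyme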
* = called active by the depositor; . = no result shown.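 The calls were made as follows, unless noted: active = inhibition of at least 30% at 20 µM; inactive = the rest.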

SMILES	DNMT1 inh	STEP inh	Scp-1 inhibitor	LMPTP block	SUMO1 PPI mod	DNMT1 inh conf	Beacon interf	others
C[C@H](CO)N1C[C@H](C)[C@@H](CN(C)C(=O)Nc2ccc(C(F)(F)F)cc2)Oc2ccc(NC(=O)c3ccncc3)cc2C1=O	92.4*	52.4*	77.4*	63.7*	19.5	1.3	-0.8	Scp-1 conf=-12.5;Scp-1 MG ctr=-20.8;STEP conf=12.2
O=[N+]([O-])c1ccc(C=NNC(=S)NN=Cc2ccc([N+](=O)[O-])cc2)cc1	87.6*	95.7*	88.5*	75.0*	92.0*	0.5	-11.8	Scp-1 conf=55.4*;Scp-1 MG ctr=-13.9;Scp-1 Tm shift=12.1*;STEP conf=7.7
NC(=O)c1cc2ccccc2o/c1=N\NC(=O)c1ccccc1O	1.6	99.0*	102.8*	75.3*	-2.9	.	.	Scp-1 conf=79.5*;Scp-1 MG ctr=-3.0;Scp-1 Tm shift=-11.7;STEP conf=89.9*
O=C(Nc1ccc(NC(=O)c2cccs2)cc1)c1ccc(Br)o1	54.4*	29.4	60.9*	42.0	21.8	-0.8	-4.7	Scp-1 conf=72.1*;Scp-1 MG ctr=-11.8;Scp-1 Tm shift=-8.9
O=C(O)CSc1sc(=S)sc1SCC(=O)O	-2.0	58.3*	75.7*	0.6	-12.5	.	.	Scp-1 conf=10.0;Scp-1 MG ctr=-11.5;STEP conf=13.7
COc1ccc(N=C2NC(=O)/C(=C\c3ccco3)S2)cc1	70.2*	6.3	88.5*	40.1	-10.3	8.3	29.8	Scp-1 conf=51.9*;Scp-1 MG ctr=-12.3;Scp-1 Tm shift=1.7
Cc1csc2c(=O)sc(NC(=O)c3cccs3)nc12	5.0	95.4*	96.9*	68.6*	36.0	.	.	Scp-1 conf=62.6*;Scp-1 MG ctr=-15.9;Scp-1 Tm shift=-3.4;STEP conf=27.2
COC(=O)C(CC(=O)c1ccc(Cl)cc1)c1ccccc1 (stereo not drawn)	2.5	1.6	-7.6	1.4	0.0	.	.
CC1(C(=O)NS(=O)(=O)C2CC2)CCCN(C(=O)c2cccc(Cl)c2)C1 (stereo not drawn)	65.1*	-1.2	.	-2.0	1.1	2.0	0.6
Cc1ccc(S(=O)(=O)Cc2ccc(C(=O)O)o2)cc1	88.8*	55.3*	86.5*	7.9	10.0	10.8	0.9	Scp-1 conf=50.4*;Scp-1 MG ctr=-20.8;Scp-1 Tm shift=7.9*;STEP conf=50.4*
CCOc1ccc(Cl)cc1S(=O)(=O)NCc1cccnc1	1.4	2.9	-7.0	-1.2	1.8	.	.
CC(C)Cn1c(CCCNC(=O)c2ccco2)nc2ccccc21	0.8	-0.4	1.8	4.7	-0.6	.	.
CCN=C1S/C(=C\c2ccc(-c3cccc(C(=O)O)c3)o2)C(=O)N1CC	18.3	2.0	42.5	2.3	-1.7	.	.
NS(=O)(=O)c1ccc(NC(=O)c2ccc(-c3ccccc3)cc2)cc1	73.3*	23.6	60.0*	41.8	-2.8	5.9	-4.0	Scp-1 conf=66.3*;Scp-1 MG ctr=-11.5;Scp-1 Tm shift=14.5*
Cc1ccc2c(CC(=O)OCc3cc(=O)n4c(n3)sc3ccccc34)coc2c1	104.8*	3.4	65.8*	13.3	3.6	5.4	5.8	Scp-1 conf=68.2*;Scp-1 MG ctr=-17.2;Scp-1 Tm shift=-1.4
O=C(CSc1cccc[n+]1[O-])Nc1cc2c(cc1Cl)C(=O)c1ccccc1C2=O	92.1*	48.6*	84.9*	50.1*	41.1*	2.0	-10.4	Scp-1 conf=10.8;Scp-1 MG ctr=-20.2
CS(=O)(=O)N(CC(=O)N1CCCC1)c1ccc(Cl)cc1	0.3	-0.1	3.0	-2.6	0.8	.	.
CCC(C)(CCNC(=O)Cc1ccccc1)c1ccccc1OC (stereo not drawn)	-1.3	-0.2	-13.1	1.0	4.0	.	.
Cc1ccc(N(C)S(=O)(=O)c2nnc(NC(=O)c3ccco3)s2)cc1	4.9	-1.1	-1.7	-0.9	-0.1	.	.
COc1cc(/C=C2/SC(=S)N(CCC(=O)Nc3ccc(C(=O)O)cc3)C2=O)cc(OC)c1OC	-0.7	41.6*	67.7*	14.1	-24.9	.	.	Scp-1 conf=63.2*;Scp-1 MG ctr=-9.8;Scp-1 Tm shift=24.7*;STEP conf=-1.2
Cc1ccc2c(c1)cc(C)c1nnc(SCC(=O)NCc3ccco3)n12	6.6	-2.9	21.2	0.9	1.3	.	.
COc1ccc(-c2cc(C(=O)N/N=C/c3cccnc3)c3cc(C)cc(C)c3n2)cc1	8.8	-0.7	0.0	1.6	-2.7	.	.
CC1(C(=O)NCc2ccc3c(c2)OCO3)CCN1Cc1csc2ccccc12 (stereo not drawn)	-4.3	-2.1	.	0.3	6.7	.	.
CN(C)c1cc(-c2ccc(Cl)c(Cl)c2)oc(=O)c1Cl	61.5*	96.2*	106.6*	59.7*	25.8	0.0	-2.3	Scp-1 conf=81.3*;Scp-1 MG ctr=-18.4;Scp-1 Tm shift=2.8;STEP conf=12.9
O=C(O)CC/C(=C/c1cccc(NC(=O)c2ccccc2Cl)c1)c1nc2ccccc2s1	-22.2	-2.5	-1.0	0.7	-5.4	.	.
SMILES	DNMT1 inh	STEP inh	Scp-1 inhibitor	LMPTP block	SUMO1 PPI mod	DNMT1 inh conf	Beacon interf	others
C=CCC[C@@H](Cc1ccc(F)cc1)C(=O)OC[C@@H](Cc1c[nH]c2ccccc12)NC(=O)[C@@H](CC=C)CC(=O)N(CCO)Cc1ccccc1	60.4*	-3.2	-16.7	16.9	8.6	9.3	12.8
Cc1cc(N)nc2nc(C(F)(F)F)nn12	0.0	0.3	-2.9	-0.5	1.3	.	.
COc1cccc(CC2(CO)CCCN(Cc3ccc4c(c3)OCCO4)C2)c1 (stereo not drawn)	-1.1	7.5	-6.5	-1.2	4.6	.	.
CCN(CC)S(=O)(=O)c1ccc(-c2nnc(SCC(=O)N3CCOCC3)o2)cc1	3.5	2.5	-3.0	-2.0	1.6	.	.
CCOCCCNC(=O)CN(c1cc([N+](=O)[O-])ccc1OC)S(C)(=O)=O	-2.8	-1.6	21.2	-0.5	-7.4	.	.
COc1cccc2cc(C(=O)NNC(=O)c3ccc(Br)cc3)c(=O)oc12	7.3	81.8*	98.6*	44.3	-10.9	.	.	Scp-1 conf=55.3*;Scp-1 MG ctr=-13.1;Scp-1 Tm shift=0.4;STEP conf=0.0
O=C(OCc1cc(=O)n2c(n1)sc1ccccc12)c1ccc2c(=O)n3c(nc2c1)CCC3	101.7*	9.9	72.5*	38.9	29.0	6.0	-1.1	Scp-1 conf=52.5*;Scp-1 MG ctr=-12.6;Scp-1 Tm shift=-2.4
CSc1cccc(NC(=O)CCc2ccccc2)c1	3.7	6.6	-9.9	-0.2	3.6	.	.
O=C1CCCN1CCCNC(=S)Nc1cccc2ccccc12	-11.3	54.7*	5.2	2.3	-1.1	.	.	Scp-1 conf=-16.3;Scp-1 MG ctr=-18.4;STEP conf=6.3
Cc1c(C)c2ccc(OCC(=O)Nc3ccccn3)c(C)c2oc1=O	1.3	-3.3	-2.4	-1.0	-9.9	.	.
CCOC(=O)c1sc2nc3c(SCC(=O)O)cc(C(=O)c4ccccc4O)cn3c(=O)c2c1C	185.7*	98.2*	52.5*	93.3*	101.7*	60.1*	-2.3	Scp-1 conf=59.0*;Scp-1 MG ctr=-6.5;Scp-1 Tm shift=7.5*;DNMT1 interf DR=>99;STEP conf=97.6*
CC(=NNC(=S)N1CCCC1)c1ccccn1	-3.1	8.7	.	-0.8	-14.2	.	.
COc1ccc(CC(N)c2csc(NC(=O)c3cc(C(C)(C)C)nn3Cc3ccccc3)n2)cc1 (stereo not drawn)	-11.9	3.1	.	0.8	-143.4	.	.
